Assay type in all cases: functional
The subject of one assay is Salmonella typhimurium. In words: Antimicrobial activity against Salmonella enterica subsp. enterica serovar Typhimurium ATCC 14028 assessed as growth inhibition rate at 13.56 mg/l after 72 hr by spectrophotometry. The settings on record: ATCC 14028, 72 h, read-out: GI. The method in brief: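 Salmonella Typhimurium ATCC 14028 grown in nutrient broth at 30 °C, precultured 24 h, then subcultured 1:100 for 18 h before testing. Single volatile compounds (>95% pure) were added. OD was read every 24 h over 72 h in a Bioscreen C, with 10% Tween 80 as the comparison control.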

For a further assay, the system named is Staphylococcus aureus. In words: Antimicrobial activity against Staphylococcus aureus ATCC 25923 assessed as growth inhibition rate at 13.56 mg/l after 72 hr by spectrophotometry. Conditions: ATCC 25923, 72 h, read-out: GI.
A further assay relates to Vibrio parahaemolyticus. In words: Antimicrobial activity against Vibrio parahaemolyticus ATCC 33844 assessed as growth inhibition rate at 13.56 mg/l after 72 hr by spectrophotometry. Conditions: ATCC 33844, 72 h, read-out: GI.
A further assay concerns Escherichia coli. In words: Antimicrobial activity against Escherichia coli O157:H7 ATCC 43894 assessed as growth inhibition rate at 13.56 mg/l after 72 hr by spectrophotometry. The settings on record: O157:H7 ATCC 43894, 72 h, read-out: GI.
A further assay has as its system Bacillus cereus. In words: Antimicrobial activity against Bacillus cereus ATCC 11778 assessed as growth inhibition rate at 13.56 mg/l after 72 hr by spectrophotometry. Conditions: ATCC 11778, 72 h, read-out: GI. In outline: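 Pure volatile compounds (purity >95%; one at 90%) were tested against B. cereus ATCC 11778. The strain was grown at 30 °C in nutrient broth for 24 h, then subcultured for 18 h. Optical density was read in a Bioscreen C every 24 h for 72 h, with 10% Tween 80 as the control.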

A further assay deals with Listeria monocytogenes. In words: Antimicrobial activity against Listeria monocytogenes ATCC 19111 assessed as growth inhibition rate at 13.56 mg/l after 72 hr by spectrophotometry. Conditions: ATCC 19111, 72 h, read-out: GI. In outline: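 L. monocytogenes was grown at 30 °C in tryptic soy broth, subcultured for 18 h, and exposed to pure volatile compounds (>95% purity). Growth was followed by Bioscreen C optical density every 24 h for 72 h against a 10% Tween 80 control.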

Molecules are shown by their SMILES.

`CCC/C=C/CO`: the inhibition of growth at 13.56 µg/mL worked out at 29.1% in the assay with Salmonella typhimurium; 29.5% in the assay with Staphylococcus aureus; 38.6% with Vibrio parahaemolyticus; 31.8% with Escherichia coli; 52.5% in the assay on Bacillus cereus; 19.2% in the assay on Listeria monocytogenes.

Source of the values: ChEMBL document CHEMBL3046951, “Volatile constituents from the leaves of Callicarpa japonica Thunb. and their antibacterial activities” (2004).
